Converted amounts (≈) assume the structure as drawn.

The conditions of data set [1]: 9 (b3); cited from earlier work.
The nature of data set [2]: Aqueous solubility of ATXP and ATX at 25 °C, by HPLC. Type of data set: physicochemical. Conditions: for solubility at 1 h: 25 °C, thermodynamic from solid. A digest of the protocol:
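Excess solid was added to 1 mL of ultrapure water, 0.9% NaCl (pH 7.4) or PBS (pH 7.4) and held at 25 °C. Samples were taken at 1, 24 and 48 h, filtered (0.22 μm) and quantified by HPLC (C18; 75% methanol/water with 1% TFA; 1 mL/min; 350 nm). Experiments were repeated three times and reported as mean ± SD.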

Data set [3] concerns focal cerebral ischemia-reperfusion injury (MCAO). Description: Neurological deficit. The format is in vivo, Sprague-Dawley rats. Conditions: edaravone 6 mg/kg iv, single dose, P = 0.4298.
For data set [4] the test system is unchanged. Details: species or system Sprague-Dawley rats. Conditions: rat, in vivo.

`COc1ccc(-c2cc(=S)ss2)cc1` [ATT, Anethol trithione]: the water solubility in data set [1] is 0.38 µg/mL (≈ 1.58 µM).
Turning to `Oc1ccc(-c2cc(=S)ss2)cc1` [ATX, 5-(4-hydroxyphenyl)-3H-1,2-dithiole3-thione], the solubility at 1 h in data set [2] (0.9% NaCl solution, pH 7.4, saline or isotonic) was below 0.8 µg/mL; in data set [2] (PBS, pH 7.4, aqueous buffer), below 0.8 µg/mL; in data set [2] (ultrapure water, water), 0.8 ± 0.02 µg/mL (≈ 3.53 µM).
Turning to `CC1=NN(c2ccccc2)C(=O)C1` [edaravone], the “solubility in saline, in words” value in data set [2] (saline (0.9%)) is “freely soluble”. In addition, the “neurological deficit score, 24 h vs 0 h after reperfusion” value in data set [3] was “did not exhibit increased neurological scores”. The “infarct volume vs vehicle” value in data set [4] is “significant reductions in infarct volume”.

Values taken from PMC7066653 (ACS Omega, 2020).
